Consider seven molecules from ChEMBL document CHEMBL2086346, “New artesunic acid homodimers: potent reversal agents of multidrug resistance in leukemia cells” (Bioorg Med Chem, 2012).

For test [1], the system named is CCRF-CEM. Nature of the test: Selectivity ratio of IC50 for human CEM/ADR5000 cells to IC50 for human CCRF-CEM cells. The format is functional.
Test [2] in a line: Cytotoxicity against human CEM/ADR5000 by CCK-8 assay. The format is functional. Summed up:
(§1)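 CCRF-CEM or P-glycoprotein-overexpressing CEM/ADR5000 leukemia cells in RPMI1640. CEM/ADR5000 maintained by treatment with 5000 ng/mL doxorubicin every other week for three days. Viability by CCK-8: reagent added, 3 h at 37 °C, absorbance 450 nm. IC50 from dose–response curves. At least two independent experiments, each with 6 parallel measurements (12 values per concentration), mean ± SEM.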
(In general: Formazan colour is commonly taken as a measure of viable cells.)

Test [3] has as its system CCRF-CEM. Nature of the test: Cytotoxicity against human CCRF-CEM cells by CCK-8 assay. In kind it is functional, cell-based. Summed up: as §1

Turning to `C[C@H]1[C@H](OC(=O)CCC(=O)NCCCNC(=O)CCC(=O)O[C@@H]2O[C@@H]3O[C@@]4(C)CC[C@H]5[C@H](C)CC[C@@H]([C@H]2C)[C@@]35OO4)O[C@@H]2O[C@@]3(C)CC[C@H]4[C@H](C)CC[C@@H]1[C@@]24OO3`, the “Ratio IC50” value with CCRF-CEM [1] turned out to be 0.17. In test [2], the IC50 (commonly the midpoint of a concentration-inhibition curve) was found to be 200 nM.

In the case of `C[C@H]1[C@H](OC(=O)CCC(=O)NCC(O)CNC(=O)CCC(=O)O[C@@H]2O[C@@H]3O[C@@]4(C)CC[C@H]5[C@H](C)CC[C@@H]([C@H]2C)[C@@]35OO4)O[C@@H]2O[C@@]3(C)CC[C@H]4[C@H](C)CC[C@@H]1[C@@]24OO3` (some centres not stated), the IC50 with CCRF-CEM [3] is 2160 nM; in test [2], 1210 nM. For the same molecule, the “Ratio IC50” value in the test on CCRF-CEM [1] amounted to 0.56.

`C[C@H]1[C@H](OC(=O)CCC(=O)NCc2cccc(CNC(=O)CCC(=O)O[C@@H]3O[C@@H]4O[C@@]5(C)CC[C@H]6[C@H](C)CC[C@@H]([C@H]3C)[C@@]46OO5)c2)O[C@@H]2O[C@@]3(C)CC[C@H]4[C@H](C)CC[C@@H]1[C@@]24OO3`: the results for the concentration for half-maximal inhibition (IC50) (in the test on CCRF-CEM [3]; in test [2]) were 1600 nM and 1510 nM, respectively. In addition, in the test with CCRF-CEM [1], the “Ratio IC50” value was determined as 0.94.

Take `C[C@H]1[C@H](OC(=O)CCC(=O)NCCCCCCCCNC(=O)CCC(=O)O[C@@H]2O[C@@H]3O[C@@]4(C)CC[C@H]5[C@H](C)CC[C@@H]([C@H]2C)[C@@]35OO4)O[C@@H]2O[C@@]3(C)CC[C@H]4[C@H](C)CC[C@@H]1[C@@]24OO3`: the 50% inhibitory concentration (IC50) with CCRF-CEM [3] was 2940 nM; in test [2] it was 3040 nM. Further, in the test on CCRF-CEM [1], the “Ratio IC50” value was 1.03.

In the case of `C[C@@H]1CC[C@H]2[C@@H](C)C(=O)O[C@@H]3O[C@@]4(C)CC[C@@H]1[C@]32OO4` [ARTEMISININ], the “Ratio IC50” value in the test with CCRF-CEM [1] is listed as 0.73.

`C[C@H]1[C@H](OC(=O)CCC(=O)O)O[C@@H]2O[C@@]3(C)CC[C@H]4[C@H](C)CC[C@@H]1[C@@]24OO3` [ARTESUNATE]: the “Ratio IC50” value in the test on CCRF-CEM [1] turned out to be 0.67. The molecule further yielded an IC50 in test [2] of 1200 nM.

For the molecule `COc1cccc2c1C(=O)c1c(O)c3c(c(O)c1C2=O)C[C@@](O)(C(=O)CO)C[C@@H]3O[C@H]1C[C@H](N)[C@H](O)[C@H](C)O1` [DOXORUBICIN], the concentration for half-maximal inhibition (IC50) is 37 nM with CCRF-CEM [3] and more than 5200 nM in test [2]. In addition, the “Ratio IC50” value in the test on CCRF-CEM [1] is on record as more than 140.
